The target in series [1] is T1, Phosphatidylinositol 4,5-bisphosphate 3-kinase catalytic subunit delta isoform (Homo sapiens) (UniProt O00329).
T1 sequence (whole entry): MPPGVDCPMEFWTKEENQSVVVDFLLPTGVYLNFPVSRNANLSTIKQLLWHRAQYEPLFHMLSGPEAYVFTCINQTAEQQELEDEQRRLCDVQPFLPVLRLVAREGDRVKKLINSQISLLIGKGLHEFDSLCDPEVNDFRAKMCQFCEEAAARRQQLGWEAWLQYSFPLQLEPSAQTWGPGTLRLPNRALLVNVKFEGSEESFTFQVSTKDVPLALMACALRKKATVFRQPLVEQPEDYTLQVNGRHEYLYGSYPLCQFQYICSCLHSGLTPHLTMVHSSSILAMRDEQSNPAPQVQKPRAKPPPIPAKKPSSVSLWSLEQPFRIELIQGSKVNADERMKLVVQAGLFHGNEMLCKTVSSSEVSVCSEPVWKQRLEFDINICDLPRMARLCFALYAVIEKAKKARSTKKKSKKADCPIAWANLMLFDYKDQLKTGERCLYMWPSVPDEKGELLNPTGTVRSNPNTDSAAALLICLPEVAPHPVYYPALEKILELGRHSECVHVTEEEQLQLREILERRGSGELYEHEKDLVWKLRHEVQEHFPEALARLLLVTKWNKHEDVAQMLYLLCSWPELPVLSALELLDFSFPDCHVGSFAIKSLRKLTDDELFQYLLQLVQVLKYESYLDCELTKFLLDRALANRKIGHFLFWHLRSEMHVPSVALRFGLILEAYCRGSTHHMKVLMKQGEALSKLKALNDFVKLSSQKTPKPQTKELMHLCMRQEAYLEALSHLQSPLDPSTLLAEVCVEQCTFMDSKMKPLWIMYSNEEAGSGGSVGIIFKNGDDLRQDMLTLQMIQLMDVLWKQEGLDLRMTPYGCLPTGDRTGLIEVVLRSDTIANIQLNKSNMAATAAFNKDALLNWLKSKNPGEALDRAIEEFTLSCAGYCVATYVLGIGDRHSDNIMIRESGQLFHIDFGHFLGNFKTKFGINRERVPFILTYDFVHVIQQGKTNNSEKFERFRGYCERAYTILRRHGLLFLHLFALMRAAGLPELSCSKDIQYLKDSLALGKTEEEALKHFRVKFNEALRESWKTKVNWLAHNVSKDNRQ
Kind of series: Inhibition of PI3Kdelta in human SU-DHL-5 cells assessed as inhibition of 4EBP1 phosphorylation at 1 to 5 uM measured after 3 hrs by western blot assay. Conditions: dose 1-5 µM. The format is cell-based. In outline:
(§1)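 Treatment lasted 3 h: SUDHL-5 at 1 μM, MOLT-4 at 5 μM. Cells washed twice in cold PBS and lysed. Proteins resolved on 10–12% SDS-PAGE and blotted to PVDF. Probed for p-AKT S473, p-AKT T308, p-S6 and p-4E-BP1, with β-actin as loading control.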
On the technique in general: In western blotting, separated proteins are transferred to a membrane and probed.

Series [2] addresses T1, Phosphatidylinositol 4,5-bisphosphate 3-kinase catalytic subunit delta isoform (Homo sapiens). Kind of series: Inhibition of PI3Kdelta in human SU-DHL-5 cells assessed as inhibition of S6 phosphorylation at 1 to 5 uM measured after 3 hrs by western blot assay. The format is cell-based. Conditions: dose 1-5 µM. In outline:
as §1

Series [3] in a line: Half life in Sprague-Dawley rat at 3 mg/kg, po measured for 24 hrs by LC-MS/MS analysis. The format is ADME, organism-based. Conditions: in vivo. The gist of the method: (§2)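 Sprague-Dawley rats dosed orally at 1 or 3 mg/kg, three animals per group. Blood sampled at 0.25, 0.5, 1, 2, 4, 8 and 24 h post-dose. Plasma separated by centrifugation, extracted and quantified by LC-MS/MS. PK parameters (Cmax, AUClast, Tmax, t1/2) derived by non-compartmental software.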

The nature of series [4]: Tmax in Sprague-Dawley rat at 3 mg/kg, po measured for 24 hrs by LC-MS/MS analysis. The format is ADME, organism-based. Particulars: in vivo. The gist of the method:
as §2

Series [5] has as its system SU-DHL10. In words: Induction of apoptosis in human SU-DHL-10 cells assessed as necrotic cells at 20 uM measured after 24 hrs by AnnexinV-FITC/PI staining based flowcytometry method (reference value: 0.2%). The format is functional. In outline: (§3)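 Cells exposed to 20 μM compound for 24 h, washed with cold PBS, and stained with Annexin V-FITC and propidium iodide for 15 min at room temperature. Viable, early apoptotic, late apoptotic and necrotic populations quantified by flow cytometry.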

Series [6] has as its target T1, Phosphatidylinositol 4,5-bisphosphate 3-kinase catalytic subunit delta isoform (Homo sapiens). In words: Inhibition of PI3Kdelta in human MOLT-4 cells assessed as inhibition of 4EBP1 phosphorylation at 1 to 5 uM measured after 3 hrs by western blot assay. The format is cell-based. Conditions: dose 1-5 µM. In outline:
as §1

For series [7], the system named is MRC5. Kind of series: Cytotoxicity against human MRC5 cells assessed as inhibition of cell viability measured after 48 hrs by MTT assay. It is filed as cell-based. Conditions: MRC5, 48 h. In outline: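 MTT assay in MRC-5 cells seeded at 2×10^6 cells/mL. Compound given in 1% FBS EMEM for 48 h at 37 °C in CO2. MTT solution then added for 3 h at 37 °C. Medium removed and formazan dissolved in DMSO.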
On the technique in general: Formazan colour is commonly taken as a measure of viable cells.

Series [8] concerns the target T1, Phosphatidylinositol 4,5-bisphosphate 3-kinase catalytic subunit delta isoform (Homo sapiens). In words: Inhibition of PI3Kdelta in human MOLT-4 cells assessed as inhibition of AKT phosphorylation at Ser473 residue at 1 to 5 uM measured after 3 hrs by western blot assay. Particulars: dose 1-5 µM. The format is cell-based. The gist of the method: as §1
Series [9] has the same target. Kind of series: Inhibition of PI3Kdelta in human SU-DHL-5 cells assessed as inhibition of AKT phosphorylation at Ser473 residue at 1 to 5 uM measured after 3 hrs by western blot assay. It is filed as cell-based. Conditions: dose 1-5 µM. In outline:
as §1

Series [10] can be described thus: Toxicity in Balb/c nude mouse xenografted with human MOLT-4 cells assessed as changes in body weight at 10 mg/kg, po administered via gavage qd for 57 days. The format is organism-based. Particulars: in vivo, 1368 h, dose 10 mg/kg/day, time 57 day. The gist of the method: (§4)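 MOLT-4 cells (2×10^6 in 0.1 mL D-PBS) implanted subcutaneously on the back of BALB/c-nude mice. Once tumours grew, mice were dosed daily by oral gavage at 10 mg/kg for 57 consecutive days. Tumours measured by caliper, with volume = ½ × […]. Body weight was tracked over the same period.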
In general terms: Xenograft models place foreign cells or tissue in a host animal.

The test system of series [11] is SU-DHL-5. In words: Antiproliferative activity against human SU-DHL-5 cells assessed as cell viability at 10 uM by CellTiter-Glo luminescent cell viability assay (reference value: 100%). The format is functional. Conditions: read-out: Activity.
Series [12] is described as follows: AUC (last) in Sprague-Dawley rat at 3 mg/kg, po measured for 24 hrs by LC-MS/MS analysis. It is filed as ADME, organism-based. Further details: route oral, time 24 hrs, dose 3 mg/kg. Particulars: in vivo. The gist of the method:
as §2

Series [13] deals with MOLT-4. In words: Induction of apoptosis in human MOLT-4 cells assessed as necrotic cells at 20 uM measured after 24 hrs by AnnexinV-FITC/PI staining based flowcytometry method (reference value: 0.51%). It is filed as functional. In outline: as §3
Series [14] relates to MOLT-4. Kind of series: Antitumour activity against human MOLT-4 cells xenografted in Balb/c nude mouse assessed as inhibition of tumour growth at 10 mg/kg, po administered via gavage qd for 57 days. Conditions: MOLT-4, po, 1368 h, time 57 day, read-out: TGI. It is filed as functional. The gist of the method: as §4
Series [15] has as its system SU-DHL10. In words: Induction of apoptosis in human SU-DHL-10 cells assessed as viable cells at 20 uM measured after 24 hrs by AnnexinV-FITC/PI staining based flowcytometry method (reference value: 90%). It is filed as functional. Particulars: read-out: Activity. In outline:
as §3

For series [16], the system named is MOLT-4. In words: Induction of apoptosis in human MOLT-4 cells assessed as viable cells at 20 uM measured after 24 hrs by AnnexinV-FITC/PI staining based flowcytometry method (reference value: 95.3%). The format is functional. Particulars: read-out: Activity. In outline:
as §3

Series [17] has as its system MOLT-4. Kind of series: Induction of apoptosis in human MOLT-4 cells assessed as late apoptotic cells at 20 uM measured after 24 hrs by AnnexinV-FITC/PI staining based flowcytometry method (reference value: 2.17%). It is filed as functional. The gist of the method:
as §3

Molecules are shown by their SMILES. Calls of active or inactive are those of the source.

Consider `Cc1cccc2nc([C@@H](Nc3ncnc4nc[nH]c34)C3CC3)n(-c3ccccc3)c(=O)c12`, for which the inhibition entry in [1], in series [2], in series [6], in series [8] and in [9] was “Active” each time. In addition, the half-life (usually the time needed for the level to fall by half in the phase considered) in [3] was 498 min. Also, in [4], the Tmax (commonly the time from dosing to the highest level) was found to be 30 min. Moreover, the Activity in series [5] is listed as 4.16%; in series [10], “Non-Toxic”; in [13], 3.3%; in series [17] it was 42.3%. In addition, in series [7], the concentration for half-maximal inhibition (IC50) (as a rule, the midpoint of a concentration-inhibition curve) is 49.1 µM. Also, the viability at 10 µM in series [11] worked out at 20.2%. For the same molecule, the AUC(0-t) – broadly, the area under the concentration-time curve up to a stated or last time point – at 24 h in [12] is 37.2 ng·h/mL. Moreover, the inhibition in vivo at 10 mg/kg/day in [14] was determined as 56.7%. The viability at 20 µM was found to be 15% in [15] and 41% in [16].
Take `O=c1c2c(F)cccc2nc([C@@H](Nc2ncnc3nc[nH]c23)C2CC2)n1-c1ccccc1`: the inhibition entry in [1], in series [2], in series [6], in [8] and in series [9] was “Active” each time. In [3], the half-life was 462 min. For the same molecule, the Tmax in [4] stood at 60 min. Also, the Activity in [5] was 1.77%; in series [10] it was “Non-Toxic”; in series [13] it was 2.47%; in series [17], 30.3%. For the same molecule, in series [7], the IC50 was greater than 100 µM. In series [11], the viability at 10 µM stood at 34.8%. The molecule further yielded an AUC(0-t) at 24 h in series [12] of 255 ng·h/mL. Also, the inhibition in vivo at 10 mg/kg/day in series [14] came out at 55.1%. Also, the viability at 20 µM in series [15] is 19.7%; in series [16] it was 49.5%.

The record behind these values is ChEMBL document CHEMBL4834477, “Synthesis and biological evaluation of novel purinyl quinazolinone derivatives as PI3Kδ-specific inhibitors for the treatment of hematologic malignancies” (Bioorg Med Chem, 2021).
